Results on five compounds are retold here after article PMC10839685 (iScience, 2024).

Molecules are shown by their SMILES. Values joined by “and” are separate entries in the source; they are usually repeats but may differ in a detail not shown here. Identical values can stand only once. “Also recorded” adds a separate entry of the source.

The test system of data set [1] is human imidazoline receptors (I1, I2). The following applies: cited from earlier work.
The test system of a further data set is AgDI from E. faecalis. As to conditions: substrate, cited from earlier work.
The target in data set [2] is T1, E. coli agmatinase (EcAGM) (Escherichia coli, UniProt P60651).
T1 sequence (P60651 1-306): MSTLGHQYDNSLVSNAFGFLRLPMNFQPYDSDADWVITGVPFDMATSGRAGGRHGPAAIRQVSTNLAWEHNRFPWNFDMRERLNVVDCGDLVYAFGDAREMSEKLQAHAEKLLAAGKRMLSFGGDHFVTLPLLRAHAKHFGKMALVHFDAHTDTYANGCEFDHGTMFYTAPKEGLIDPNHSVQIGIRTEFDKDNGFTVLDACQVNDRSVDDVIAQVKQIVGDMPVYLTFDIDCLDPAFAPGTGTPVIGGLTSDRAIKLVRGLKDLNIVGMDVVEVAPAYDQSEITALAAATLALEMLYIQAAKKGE
Kind of data set: E. coli agmatinase. The format is biochemical. As to conditions: for Ki: EcAGM, competitive inhibition, pH 7.5, 100 mM HEPES, 2 mM MnCl2, substrate agmatine.

Data set [3] deals with E. faecalis agmatine deiminase (AgDI). The experiment in a line: Agmatine deiminase activity, GDH coupled enzyme assay. Type of data set: biochemical, Enterococcus faecalis. As to conditions: pH 7.5. An outline of the steps:
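His-tagged, codon-optimized E. faecalis AgDI was expressed in E. coli (LB without added metal, 1 mM IPTG, 16°C, 20 h) and purified by Ni-affinity chromatography. Agmatine-initiated ammonia release was coupled to GDH (2.5 U/mL) with 5 mM 2-oxoglutarate, 0.3 mM NADH and 0.8 mM ADP in HEPES-NaOH pH 7.5. Initial rates came from continuous A340 (ε 6220 M⁻¹cm⁻¹, 0.56 cm path).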

The conditions of data set [4]: 1000–2000 mg daily; cited from earlier work.
The conditions of data set [5]: cited from earlier work.
In data set [6] the target is serine hydroxymethyltransferase 2. As to conditions: read-out: Ki, serine hydroxymethyltransferase 2; mixed inhibition; cited from earlier work.
In a further data set the test system is type 2 diabetes patients. The following applies: cited from earlier work.
For data set [7], the system named is EcAGM, CbAGM, GpuA, AGMAT, ARG1 and ARG2. The experiment in a line: HPLC analysis for metformin transformation by purified enzymes. The format is in vitro ADME. The following applies: 1 mM metformin, 10 μg purified enzyme, 20 mM CHES pH 9, overnight. In a few lines:
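His-tagged enzymes were expressed in E. coli BL21(DE3) and purified by Ni-affinity IMAC. ARG2 and AGMAT were mitochondrial-signal truncations (ARG2 Δ1-24/Δ331-354, AGMAT Δ1-35). Metformin was incubated with each enzyme, then analysed by reversed-phase C18 HPLC with an isocratic mobile phase of 75:25 (v/v) acetonitrile:10 mM potassium phosphate pH 6.6, which separates guanylurea from metformin.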

Another data set deals with human PEN2 protein. The following applies: cited from earlier work.
A further data set deals with complex IV. The following applies: cited from earlier work.
In data set [8] the target is C. butyricum agmatinase (CbAGM) (Clostridium butyricum, UniProt C4IHF6). The format is biochemical. As to conditions: 5000 µM.
Sequence of C. butyricum agmatinase (CbAGM) (C4IHF6 1-283): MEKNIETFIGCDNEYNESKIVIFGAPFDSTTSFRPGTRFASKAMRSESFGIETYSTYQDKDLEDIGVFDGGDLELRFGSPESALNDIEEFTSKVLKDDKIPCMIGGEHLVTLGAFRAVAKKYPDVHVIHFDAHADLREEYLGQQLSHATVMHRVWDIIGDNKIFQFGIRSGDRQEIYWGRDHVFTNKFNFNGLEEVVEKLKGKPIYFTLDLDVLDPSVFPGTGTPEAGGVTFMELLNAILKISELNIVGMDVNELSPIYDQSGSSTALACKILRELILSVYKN

As to `NCCCCN=C(N)N` [agmatine], the “binding and agonism at human imidazoline receptors (I1, I2)” value in data set [1] is reported as “micromolar range”. Moreover, the Michaelis constant (Km) (as a rule, the substrate concentration at which the rate is half of its maximum) with AgDI from E. faecalis (read-out: KM, AgDI from E. faecalis) is 35 µM. The “kcat, AgDI from E. faecalis” value in the data set on AgDI from E. faecalis is 840 s⁻¹.

On to `CCCCNC(=N)NC(=N)N` [buformin], for which the Ki (usually the equilibrium dissociation constant of an inhibitor or competing ligand from its target) in [2] came out at 100 µM.

`CC(C)=CCN=C(N)N` [galegine] gave a Ki in data set [2] of 7 µM. Besides, the “inhibition of agmatine deiminase (AgDI)” value in data set [3] (5 mM galegine) was “not inhibited”.

As to `CN(C)C(=N)N=C(N)N` [metformin], the “predicted reduction in the maximum velocity of EcAGM-like enzymes” value in data set [2] (5 mM metformin, 20 μM agmatine, steady state Michaelis-Menten model) is on record as 83%. Besides, the Ki in data set [2] is 1100 µM and 1000 µM and ~1000 µM; in data set [6], 13000 µM. Moreover, the “fraction excreted into wastewater” value in data set [4] is reported as > 80%. For the same compound, in data set [5], the “concentration of metformin in the human gut” value is 1000 to 10000 µM. Also, in the data set with type 2 diabetes patients, the “effectiveness of intravenous administration in type 2 diabetes patients” value was “little or no effectiveness”. Besides, the “transformation of metformin by ureohydrolase homologs” value in [7] was “No metabolism; also recorded: No transformation”. For the same compound, at human PEN2 protein, the “binding constant, human PEN2 protein” value is reported as “micromolar range”. Moreover, the “inhibitory concentration, mitochondrial respiration proteins like complex IV” value in the data set on complex IV is recorded as “hundreds of micromolar”. For the same compound, the “inhibition of agmatine deiminase (AgDI)” value was “not inhibited” in data set [3] (50 mM metformin) and “does not inhibit” in data set [3] (50 mM metformin, listed as Metformin). Also, the “predicted reduction in the maximum velocity of CbAGM-like enzymes” value in [8] was 27%.

`[H]/N=C(/N)N/C(=N/[H])NCCc1ccccc1` [phenformin] displayed a Ki in data set [2] of 600 µM.
